Source: PubChem (Broad Institute)
HIV Env fusion: blocks HIV Env-driven cell-cell fusion; HeLa-JRFL Env/CEM21 cell fusion, luciferase; inhibition, % at 12.3 µM; 360,000 tested, 1.1% active;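 active means mean replicate inhibition score of at least 50 and every replicate individually at or above 50; inconclusive means only one of the two criteria met; inactive means mean below 50 and not all replicates reaching 50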;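 further: 0% = plate neutral controls and 100% = maraviroc near 300 nM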
S100A4 inh HTS: blocks human S100A4 binding to myosin IIA peptide; P26447; S100A4/TAMRA-MyoIIA peptide fluorescence polarization; inhibition, % at 10.7 µM; 360,000 tested, 0.14% active; AID 652163;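 active means mean inhibition of at least 70% across replicates, with every replicate also reaching that level; inconclusive means mean inhibition reaches 70% but some replicates fall short; inactive means mean inhibition below 70%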
Target sequence (P26447 whole entry, looked up): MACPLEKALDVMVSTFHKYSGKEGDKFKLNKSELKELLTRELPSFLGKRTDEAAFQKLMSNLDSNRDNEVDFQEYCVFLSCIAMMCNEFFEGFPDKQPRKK
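Material: human S100A4 monomer with TAMRA-labelled myosin IIA peptide; buffer or medium: HEPES pH 7.2 with CaCl2, KCl, NaCl, DTT, Triton; compound dosing: one concentration per compound; schedule: 5 min incubation before reading; benchmarks: neutral control DMSO, positive control TFP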
rRNA inh HTS: inhibits bacterial ribosomal RNA function over humanized ribosomes; E. coli WT GFP vs humanized-ribosome RFP mutants, fluorescence, 24 h; active compounds read low; DMSO median 0, no signal -100; GFP signal change (wild-type ribosome), % (test concentration not listed); 350,000 tested, 1.6% active; AID 720706;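 active means significant combined selectivity score with lowered wild-type GFP, culture density cut under 30%, mutant RFP and density less affected; inactive means any of these conditions unmet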
Vif imaging: blocks HIV Vif function; HEK293T cells, Vif self-association by quenched fluorescence, imaging, 24 h; inhibition, % at 7.49 µM; 340,000 tested, 0.35% active; in the data active means inhibition above about 50%, passing the limit was not always enough; inconclusive means no clear call, values can overlap the other calls; inactive means below about 31%
miR-122 sensor: inhibitors of miR-122 in Huh7 cells. activation (reporter increase), % at 12.5 µM. Huh7 miR-122 Renilla luciferase sensor, 48 h; neutral wells = 0, positive control = 100. 340,000 tested, 0.3% active. AID 602342;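 active means mean replicate activation score at least 90 and every replicate individually at or above 90; inconclusive means only one of the two criteria met; inactive means neither criterion met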;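 further: higher luciferase means less miR-122 activity so hits act as miR-122 inhibitors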
FN deposit inh: fibronectin deposition inhibition; AH1F fibroblasts, Alexa488-fibronectin deposition fluorescence, overnight; AID 743247; 350,000 tested, 0.086% active; inhibition, % at 12.6 µM;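 active means mean inhibition across replicates of 30% or more, regardless of how many single replicates reach that level; inconclusive means mean under 30% yet at least half of replicates reach 30%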;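 further: positive control wells lacked labelled fibronectin entirely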
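Assay system: AH1F fibroblast monolayer, labelled fibronectin deposition. Amount: 10000 cells per well. Also added: labelled fibronectin 24 nM. Compound: single-point pinned compound. Incubation: cell attachment 1 h, compound and FN exposure overnight. Detection: fluorescence after three HBSS washes, excitation 485 nm, emission 525 nm. Read-out: inhibition of fibronectin deposition signal.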
The depositor's hits bear a star; ? = inconclusive; . = no result shown; [ ] = dose if it differs, or a comment. Sampled rows, rich in hits. Any-hit rate of the full collection: about 2.6%.

SMILES | HIV Env fusion | S100A4 inh HTS | rRNA inh HTS | Vif imaging | miR-122 sensor | FN deposit inh
COc1ccc2c3c(n(C)c2c1)[C@@H](CO)N(C(=O)C1CC1)CC31CN(C(=O)CN(C)C)C1 | . | 15 | 3 | . | . | .
CC(C)NC(=O)Nc1cccc2c1O[C@@H](CN(C)C(=O)Nc1ccc(F)cc1)[C@@H](C)CN([C@@H](C)CO)C2=O | . | -11 | 1 | . | 1[16.7 µM] | .
CCOc1ccc(C(C)=O)cc1COC(=O)c1cc([N+](=O)[O-])ccc1N1CCOCC1 | -7 | -4 | -8 | 71* | -3 | 9
O=C(CSc1ccc(-c2cccnc2)nn1)N1CCCc2ccccc21 | 26 | 4 | -23* | . | . | 5
COc1cccc(CN2[C@@H]3CNC[C@H]2C3c2ccc(-c3cccnc3)cc2)c1 (stereo not given in full) | . | 8 | 2 | . | . | 2
CC1(Cc2ccccc2OC(F)(F)F)C(=O)Nc2ccc(S(=O)(=O)NC3CCCCC3)cc21 (stereo not given) | 55 | 5 | -18 | -3 | 84 | -3
CCc1ccc(NC(=O)CSc2nc3n[nH]c(C)c3c(=N)n2-c2cccc(OC)c2)cc1 | 59* | . | . | -1 | . | -2
CN(C)CC/C=C1/c2cc(F)ccc2Sc2ccc(Cl)cc21 | 18 | -1 | -50* | -2 | -3 | -1
C[C@@H]1CCCCO[C@H](CN(C)C(=O)Nc2cccc3ccccc23)[C@H](C)CN([C@H](C)CO)C(=O)c2cc(NS(=O)(=O)c3ccc(F)cc3)ccc2O1 | 25[16.7 µM] | 5 | 4 | . | -9[16.7 µM] | -8
COCC(=O)N1CC2(C1)[C@@H](c1ccc(-c3ccc(F)cc3)cc1)[C@@H](CO)N2C(=O)C1CC1 | . | 6 | 2 | . | . | .
Nc1c(C(=O)N/N=C/c2cccnc2)oc2nc(-c3ccco3)cc(-c3ccco3)c12 | 5 | 0 | 8 | -4 | 1 | 10
CO[C@@H]1CN(C)C(=O)c2ccc(NC(=O)C3CCC3)cc2OC[C@@H](C)N(CC2CCCCC2)C[C@@H]1C | 14[16.7 µM] | 13 | . | . | . | -2
COc1ccccc1S(=O)(=O)N[C@H]1CC[C@@H](CC(=O)N2CCOCC2)O[C@H]1CO | 22[16.7 µM] | 7 | 3 | . | . | .
Cc1ccccc1COC(=O)c1nn(-c2ccccc2)nc1N | -27 | -10 | -12 | 9 | . | 31*
O=C(C[C@H]1CC[C@@H]2[C@H](COC[C@H](O)CN2Cc2cc(F)cc(F)c2)O1)NC1CCC1 | . | 1 | 0 | . | 4[16.7 µM] | -14
Clc1cccc(-c2nc(NCCCN3CCOCC3)c3ccccc3n2)c1 | 3 | 4 | -60 | -8 | -3 | 8
COc1ccc(CCNc2ccncn2)cc1 | 56* | . | . | 3 | -6 | -12
O=C(CCN1C(=O)/C(=C/c2ccccc2Cl)SC1=S)N1CCCC1 | 3 | 0 | 1 | 6 | 3 | 23
O=C(CSc1nnc(C2CC2)n1C1CC1)c1ccc(Br)s1 | -19 | -8 | -28* | 1 | 9 | 1
C[C@H]1CN([C@@H](C)CO)C(=O)c2cccc(NC(=O)NC3CCCCC3)c2O[C@@H]1CN(C)Cc1ccc(C(F)(F)F)cc1 | 10[16.7 µM] | -6 | 3 | . | 121*[16.7 µM] | -13
CC(NC(=O)CSc1nc2c(c(C(F)(F)F)n1)CCc1ccccc1-2)c1ccccc1 (stereo not given) | . | 7 | 5 | 63* | . | .
CN(C)c1ccc(P(=O)(OCc2ccccc2)C(O)c2ccc(Br)cc2)cc1 (stereo not given) | 6 | 0 | 10 | 10 | . | -9
CC(C)CC(=O)Nc1sc2c(c1C#N)CC(C)(C)NC2(C)C | . | . | . | 56* | -6 | .
COc1ccc(C(=O)OCn2nnc3ccccc3c2=O)cc1OC | . | . | . | -2 | -4 | .
CCOc1ccc(/C=C2\SC(=S)N(CCCC(=O)NCCCN3CCOCC3)C2=O)cc1 | ? | -1 | -21* | -5 | -1 | 3
SMILES | HIV Env fusion | S100A4 inh HTS | rRNA inh HTS | Vif imaging | miR-122 sensor | FN deposit inh
NNC(=O)c1csc(Cc2c(Cl)sc3ccc(Cl)cc23)n1 | -5 | -1 | -31* | 7 | . | 5
C[C@@H]1CN([C@@H](C)CO)C(=O)c2cc(NC(=O)NC3CCCCC3)ccc2O[C@@H]1CN(C)C(=O)Nc1ccc2c(c1)OCO2 | 5[16.7 µM] | 3 | -4 | . | -32[16.7 µM] | -12
O=[N+]([O-])c1ccccc1CNc1ccc(F)c(Cl)c1 | -7 | -19 | -54 | -4 | -5 | 0
C[C@H]1CN([C@@H](C)CO)C(=O)CCCn2cc(nn2)CO[C@H]1CN(C)Cc1cccc(O)c1 | -10[16.7 µM] | 5 | -1 | . | -7[16.7 µM] | -12
CCCS(=O)(=O)c1cnc(C2COc3ccccc3O2)nc1N (stereo not given) | 49 | 3 | 11 | 80* | . | -1
COc1cccc(NC(=O)CN2CCSc3ccccc32)c1 | 5 | -6 | -18 | -2 | . | .
Cc1csc2c(N3CCN(C(=O)Nc4ccccc4)CC3)ncnc12 | 15 | -38 | -28* | -23 | -2 | -1
O=C(C[C@@H]1CC[C@H]2[C@@H](COC[C@H](O)CN2C(=O)c2ccncc2)O1)NCc1cccc(F)c1 | 5[16.7 µM] | . | 5 | . | -2[16.7 µM] | 3
O=C(O)/C=C/C(=O)Nc1ccc2c(c1)C(=O)c1ccccc1C2=O | -18 | -1 | -35* | -2 | . | -6
CC1(Cc2ccc(C(F)(F)F)nc2)C(=O)Nc2cc(-c3ccccc3Cl)ccc21 (stereo not given) | 70* | 4 | -1 | -7 | 5 | -5
CC(C)NC(=O)N(C)C[C@@H]1Oc2ncc(-c3ccccc3F)cc2C(=O)N([C@@H](C)CO)C[C@@H]1C | -1[16.7 µM] | 8 | 3 | . | -4[16.7 µM] | .
Cc1nnc(N/N=C/c2ccccc2F)n1N | -5 | 10 | 7 | 59* | -3 | 5
COc1ccc(OC(F)(F)F)cc1CC1(C)C(=O)Nc2ccc(S(=O)(=O)NC3CCCCC3)cc21 (stereo not given) | 88* | -2 | 4 | -13 | 52 | -9
Cc1ccc(-c2n[nH]c(=S)n2/N=C/c2cccs2)cc1 | 17 | 2 | -33* | -6 | 2 | 5
COc1ccccc1NC(=O)CN1CCSc2ccccc21 | 1 | -9 | -21* | -5 | . | .
CCn1cc(/C=C/c2cc[n+](C)cc2)c2ccccc21 | 40 | -22 | 110 | . | -31 | -83
NS(=O)(=O)c1ccc(CNC(=O)/C=C/c2cccc(Cl)c2)cc1 | -1 | . | . | -2 | -12 | -2
CCN(CC)S(=O)(=O)c1ccc(Oc2ccc(S(=O)(=O)N(CC)CC)cc2)cc1 | 62* | . | . | -10 | 1 | -4
COc1ccc(CC(NC(C)=O)C(=O)NC2CCN(C(=O)c3ccccc3F)CC2)cc1 (stereo not given) | 13 | 0 | 6 | 70* | 2 | -1
COC(=O)Nc1ccc(SCC(=O)c2ccccc2)cc1 | -3 | -8 | -25* | -1 | . | -6
O=C(NN=Cc1c(O)ccc2ccccc12)c1ccncc1 | -37 | 10 | -48 | 7 | 9 | 20
